Test system: MS2 coat protein
Assay: apparent Kd, MS2 coat protein; higher = weaker binding; RNA-MaP array; FMN 200 µM where present
Summary of the method: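 SNAP-549-labelled MS2 coat protein, doubled from 0.7 or 1.5 nM to 3 µM, was titrated over designs transcribed by stalled E. coli RNA polymerase on Illumina sequencing-chip clusters. Titrations were run without and then with constant ligand in 100 mM Tris-HCl pH 7.5, 80 mM KCl, 4 mM MgCl2, BSA, DTT, yeast tRNA and Tween-20. The apparent Kd is the median of filtered per-cluster fits to green signal normalised to red-channel RNA signal and control-cluster median Fmax.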

[1] = designed as: OFF switch for flavin mononucleotide, no ligand
[2] = ligand present: flavin mononucleotide, designed as: OFF switch for flavin mononucleotide
[3] = designed as: ON switch for flavin mononucleotide, no ligand
[4] = ligand present: flavin mononucleotide, designed as: ON switch for flavin mononucleotide

| Sequence | apparent Kd [1] [nM] | apparent Kd [2] [nM] | apparent Kd [3] [nM] | apparent Kd [4] [nM] |
| --- | --- | --- | --- | --- |
| GACGGUGAUGUAGGAUAUACGCUGGAUAACAGCGUAGAAGGACAUGAGGAUCACCCAUGUAAAGUGUCUCUAAAUAACACCGUC | 20.7 | 47.5 |  |  |
| UGUCUGUCAGGAUAUCCAGAAGAGAAGAAAGUAAGAUGAGUGGAGAAGGGACAUGAGGAUCACCCAUGUAAUUA | 31 | 36.4 |  |  |
| CAGGAAAUAGAGGAUAUAGGAGUCGAUAGACUCCUAGAAGGCUAUACAUGAGGAUCACCCAUGUGUCCUACCUG | 16.7 | 43 |  |  |
| GUCACGUAAGGAUAUCAUUAGUUGGACAUGAGGAUCACCCAUGUGAGACUAACUCCGGCGUGAGAAGGUGCGUUAA | 13.4 | 16.7 |  |  |
| AAUAAACAUGAGGAUCACCCAUGUCAGGAUAUGCGUCUAUCCUUAUUGCAUAGAUACGGCAGAAGGGACUAAUG | 31.9 | 56.9 |  |  |
| GUAAACCUAGGAUAUACAUGAGGAUCACCCAUGUAAAGUUUCGUAAAAAGAUAAUCGAGUAGAAGGAGGUAGAU | 21.4 | 23.4 |  |  |
| GCGUAUUAGGUGUAGCUAGUCAUUCAAGAAGGGUGGAGAACAUGAGGAUCACCCAUGUAGUUUAUACAGGAUAUUGAUAUACGC |  |  | 489 | 101 |
| UUUAUAUAGUAAGGAUAUGUAUUAUUUUUGUCAACAGAAGGUACUGACAUGAGGAUCACCCAUGUUUUAGUGUGGGCAUGUAGU | 219 | 283 |  |  |
| AAAAAGAUAGGAUAUACAUGAAAAAAAAAAAAAAAAAAAAGACAUGAGGAUCACCCAUGUAGAAGGGUCAAAAA | 133 | 124 |  |  |
| GUAGCUAUCGGAGGAUAUUCAUUAUACAUGAGGAUCACCCAUGUUAAAGUGGGAGAAGGCCGAUAGCUACAAGAGCGAAAGCUC |  |  | 35.8 | 8.13 |
| GGUUAUUGCAAGGAUAUGCUUUUUUUUUAUAUUGCAGAAGGUGCAACAUGAGGAUCACCCAUGUUGGAGGGUUU | 24.5 | 42.9 |  |  |
| CAUACACAUGAGGAUCACCCAUGUGAGGAUAUGCGUACGUUGUCCGUAGGCGACGUGCGCAGAAGGCGCGUGAG | 60.1 | 67.6 |  |  |
| ACGGAGCUAGGAUAUACAUGAGGAUCACCCAUGUAUGAUGCGGCGCCCUUUUGCGCCUGUAGAAGGAGCACCGU | 15.9 | 16.5 |  |  |
| CGGCGCUGUCGAGAGGAUAUGCGGUGAUGGACAUGAGGAUCACCCAUGUUAGCGAUAGCAUCACGGUAGAAGGCUCUACGGCUGC |  |  | 12 | 11.3 |
| AAUUCACAUGAGGAUCACCCAUGUCAGGAUAUGGUGACGCGGGUUUCGGUGCGUGUUGCCAGAAGGGACGGCUG |  | 115 |  |  |
| CAACUGUGAGGAUAUGGUGAGUAGUGCCUGAGCGCUGCUCACCAGAAGGCACAUGAGGAUCACCCAUGUAUGAC | 46 | 164 |  |  |
| GUAUAUCACUAAGGAUAUCUGUAAUUUGUUGAAACAUGAGGAUCACCCAUGUUCAUGAAUUUAUAGGAGAAGGUAGAGAUAUAC |  |  | 4.24 | 4.15 |
| GAUAGAGAGCAGGAUAUCUUGGAUAAGUAUUGUAGAGAAGGGCUCACAUGAGGAUCACCCAUGUGGUCCUAGAU | 14.2 | 34.2 |  |  |
| GGGCUCCCGCAGAAGGUGACAAAGUGUUCAUGUCAAGGAUAUGUGGUUCACAUGAGGAUCACCCAUGUAGGGCCCGUUAGGAAC |  |  | 97.3 | 23.9 |

| Sequence | apparent Kd [1] [nM] | apparent Kd [2] [nM] | apparent Kd [3] [nM] | apparent Kd [4] [nM] |
| --- | --- | --- | --- | --- |
| GGGCUGUCAGGAUAUGCUAGUGCUAGUGAAAGCUAGUGCUAGUAGAAGGGACAUGAGGAUCACCCAUGUGGCCC | 31.4 | 30.9 |  |  |
| CUAGCUUGCACAGGAUAUAGGCUCGGAGCUUACAUGAGGAUCACCCAUGUAGUGCGAGUGAAGCACUAGAAGGGUGAUGGGUAG |  |  | 40.4 | 22.8 |
| UUGUAAUGAUUAGGAUAUUAUUAAUAGAACUUUAUGAUAUACAUGAGGAUCACCCAUGUUACUUAUAAGAAGGAAUCGUAUUAU | 21.2 | 16.8 |  |  |
| UGGUACUAGGGAGGAUAUGGGAAGAUACAUGAGGAUCACCCAUGUUUAAGAAUGCCCAGAGGCAACUAGAAGGCCCUAGUACCU |  |  | 66.2 | 16.9 |
| CCCUAGAUCCGAGGAUAUACAAUCCGGAAACGGUACAUGAGGAUCACCCAUGUAGAAGGCGGAUCUACAGGUACUAAAGUACCC | 7.3 | 9.22 |  |  |
| GUCAGCUCGUGAGGAUAUACAUGUGCUGGAGACAGCACUAUUAUGUUCACAUGAGGAUCACCCAUGUAGAAGGCACGAGCUGAU | 16.8 | 20.9 |  |  |
| UAAGUUUAGGUAGGAUAUACUUUAAAUUUCUCUAUCCAUACAUGAGGAUCACCCAUGUUUACAUUGUAGAAGGACCACUAUGUU | 24.6 | 20.4 |  |  |
| AAUAUAAAGAGCUGGUAAACUCAAACAUGAGGAUCACCCAUGUAGGAUAUCAGCACGAUAAGUGCUGAGAAGGACAUCCAGCUC | 15.9 | 15.4 |  |  |
| AGUUAAUAUCGAGGAUAUGUCUAGACACAUGAGGAUCACCCAUGUAUGUGUAUAGAAGGCGAUAUUAACAGCAUGUUACAUGCU |  |  | 42.9 | 16.4 |
| UAUGUUGUUGUGAGGAUAUACUUUGUUUGACCGUAGUAGAAGGCACAUGAGGAUCACCCAUGUAGAUUUUUGGU | 9.74 | 13.6 |  |  |
| ACAGUAAACGAAGGAUAUGGUUACAUGAGGAUCACCCAUGUAAUGGUUGUGAUAUUGAUUAAGUUCCAGAAGGUCGUAUACUUA | 190 | 272 |  |  |
| GUCCUCCGUGCCCUUAACGCACAUGAGGAUCACCCAUGUAGGAGAAGGGCCCAACAAAUCAAAGGGCAGGAUAUCCAAAUCAUG | 75.1 | 18.9 |  |  |
| AAAAGGAUCUAACACGACGGGUCACCAGAAGGGACAUUGGCACAUGAGGAUCACCCAUGUCUAGGUCAGGAUAUGGGAUCAAGA |  |  | 72.3 | 10.4 |
| CAGGUGUUAGGAUAUCGGAGAUUGAGGCAGACGGGAAUAUUCGAGAAGGAACAUGAGGAUCACCCAUGUAGUAG | 24.5 | 28.9 |  |  |
| UUCGUGUGACAGAAGGGUCUUUCGGGCUGGGAGGCAGGAUAUGUGACAUGAGGAUCACCCAUGUUGGUAUCGUCUGUGUGUACG | 6.15 | 12.8 |  |  |
| UCCUGGCGAGGAUAUACAAAGUUUUUUACGUUUUGUUACGAACAUGAGGAUCACCCAUGUAGAAGGUGCUGCUG | 62.2 | 58.1 |  |  |
| GUUUUUCCUCAUGUACAUGAGGAACAUGAGGAUCACCCAUGUAGAAGGAUUUCCCUUAAAUUAAAAUAGGAUAUACAUAUAUUU | 88.6 | 58.9 |  |  |
| AGGAGGUCAGGAUAUGCAUGGCGGGACUUGCGUCGUGGCGUGCAGAAGGGACAUGAGGAUCACCCAUGUGGAGG | 125 | 181 |  |  |
| UAAUCUCAGAUAGGAUAUAUAGGAUAACUUAAGACCUAACAUGAGGAUCACCCAUGUGAUUAUUCGUAGAAGGAUCAUUGAACC |  |  | 206 | 217 |

| Sequence | apparent Kd [1] [nM] | apparent Kd [2] [nM] | apparent Kd [3] [nM] | apparent Kd [4] [nM] |
| --- | --- | --- | --- | --- |
| CGGGUCUGAGGAUAUCCAUCUUCAUACAUGAGGAUCACCCAUGUUCACCCUUGGGUUCCCGGAGAAGGCAGUUUUC | 65 | 67.8 |  |  |
| GUCGGAAACGACAAAGUAGCAUAGGAGGAUAUUCAUUAAAACAUGAGGAUCACCCAUGUAAAUUGGGAGAAGGCCUAUGCUACA |  |  | 17.8 | 5.26 |
| CUCCGUGGCGAGAAGGACGGAAUUUAAGGUUCUGUAGGAUAUCGAAACAUGAGGAUCACCCAUGUAUUGAUCGGGUGCAGUGUG | 26.9 | 32.2 |  |  |
| UGAUUUUCUUCUAACUAUCACCACAUGAGGAUCACCCAUGUCAAGGAUAUAGAGCGCGCUGGGUUCUAGAAGGUGGCGUGCCAA | 7.52 | 6.47 |  |  |
| AAAAGACAUGAGGAUCACCCAUGUGAAAACGUGCAAGGAUAUGUGUGGAAACCGUACUAUACAGAAGGUGUGUGUC |  |  | 32 | 41.8 |
| AAUCGAUGAUCAGGAUAUGUGGAGCCUCUAAGCGAUGAGGCGUACAUGAGGAUCACCCAUGUGACACAGAAGGGAUACAUGCGG |  |  | 60.7 | 8.43 |
| GGCUGGUGACAGCAUCCAUCAAAACAUGAGGAUCACCCAUGUAGAAGGCUGUACGGUUACCGUACAGAGGAUAUACAAUGAUGA | 14.5 | 24.2 |  |  |
| GGUGCGUAUGUGAGGAUAUGCUGGUCCUUGGCUCGGCAGAAGGCACAUGAGGAUCACCCAUGUGGUGUCGUACU | 130 | 46 |  |  |
| UCGACCAGCGCCAGUCAAACAUGAGGAUCACCCAUGUACUCCAGAAGGCCGCCCAAGAACGGAGUGGAGGAUAUGGAGGUUCUC |  |  | 43.2 | 36.7 |
| UCGCUGUCAGGAUAUCUUAUAUAGAACAUGAGGAUCACCCAUGUUCAUGUAUUCUGUGAGAGAGAAGGGACUCCUU | 15 | 17.4 |  |  |
| UAGAAACAUGAGGAUCACCCAUGUGGGUUAAACACAGGAUAUCACGCCAAAAGAAAAGCGUGAGAAGGGUGACCGA |  |  | 86.4 | 717 |
| ACUUCACAUGAGGAUCACCCAUGUCAGGCCGGACUAGGAUAUUAUCAUGCAGCGUAACAGUGAGAAGGAGUUGGAU |  |  | 91.2 | 89.3 |
| AACAGGACAGGAUAUACAUGAGGAUCACCCAUGUAGGAAUUAAGCAGCGUACCACACAGUAGAAGGGUCAUGGA | 35.5 | 34.6 |  |  |
| GUAUCAUAUGAGAAGGCGAUCAUGAAACAUGAUCGAGGAUAUCAUGAAAACAUGAGGAUCACCCAUGUAUGGGUAUUAAGGUAC |  |  | 65.6 | 41.7 |
| UUUUACAUAGGAUAUAGUUUGUUGUACAUGAGGAUCACCCAUGUUUUUGGUUGUGCUUUUCUAGAAGGAUGUUUCU | 47.7 | 41.7 |  |  |
| ACAGUGCGAGGAUAUACAUGAGGAUCACCCAUGUGAGAGAAAUAAGUGAGGAAGAAAAGUAGAAGGCGCGUUGA | 75.5 | 91.7 |  |  |
| GGAAAACAUGAGGAUCACCCAUGUGAGGAUAUCGAUGUCCAGAGGGAGGUGCGGGACUCGAGAAGGCACUUGGA | 34.2 | 82.8 |  |  |
| AUGCCAAAAGGAGGAUAUGGAGCCUUAUUGGCUCCAGAAGGCUUGACAUGAGGAUCACCCAUGUGGCAGUGGUCUAAUGACCAC |  |  | 18.5 | 15.1 |
